Measured values of several laboratories.
Compare with care: the assays were run in different laboratories. pIC50: −log10 of the molar value.
GSK3B: Glycogen synthase kinase-3 beta (GSK3B, Homo sapiens, UniProt P49841)
PIKFYVE: 1-phosphatidylinositol 3-phosphate 5-kinase (PIKFYVE, Homo sapiens, UniProt Q9Y2I7)
PIK3CA: Phosphatidylinositol 4,5-bisphosphate 3-kinase catalytic subunit alpha isoform (PIK3CA, Homo sapiens, UniProt P42336)
PDE9A: High affinity cGMP-specific 3',5'-cyclic phosphodiesterase 9A (PDE9A, Homo sapiens, UniProt O76083)
CELA1: Chymotrypsin-like elastase family member 1 (CELA1, Sus scrofa, UniProt P00772)
PADI1: Protein-arginine deiminase type-1 (PADI1, Homo sapiens, UniProt Q9ULC6)
CYP1A1: Cytochrome P450 1A1 (CYP1A1, Homo sapiens, UniProt P04798)
AVPR1A: Vasopressin V1a receptor (AVPR1A, Homo sapiens, UniProt P37288)

| Compound | target | test | setting | pIC50 |
| --- | --- | --- | --- | --- |
| COC(=O)C1=C(C)NC(C)=C(C(=O)OC)C1c1ccccc1[N+](=O)[O-] | GSK3B | enzyme activity, inhibitor, ADP detection |  | 4.56 |
| COC(C)(C)C#Cc1ccc2[nH]c3c(c2c1)-c1nc(N)ncc1CCC3 | PIKFYVE | target engagement in cells, BRET |  | 6.50 |
| O=C1NC(=S)S/C1=C\c1cc(Br)cc(Br)c1 | PIK3CA | enzyme activity, inhibitor, radiometric |  | < 4.00 |
| CSc1ccc(/C=C2/C(C)=C(CC(=O)O)c3cc(F)ccc32)cc1 | PDE9A | enzyme activity, inhibitor |  | < 4.00 |
| COc1ccc(/C=C2\SC(=S)NC2=O)c(OC)c1OC | PIK3CA | enzyme activity, inhibitor, radiometric |  | 4.17 |
| C/C=C1\NC(=O)[C@H](C)NC(=O)[C@@H](NC(=O)[C@@H](Cc2ccc(O)cc2)NC(=O)[C@@H](NC(=O)/C(C)=C/C)C(C)C)[C@@H](C)OC(=O)[C@H](CCc2ccc(O)cc2)NC(=O)[C@@H](CCC(=O)O)NC1=O | CELA1 | enzyme activity, inhibitor, absorbance |  | 5.67 |
| NC(=O)[C@H](CCCN=C(N)CF)NC(=O)c1ccccc1 | PADI1 | enzyme activity, inhibitor |  | 4.53 |
| C[C@@H]1COCCN1c1nc(-c2cnc(N)nc2C(F)F)nc(N2CCOCC2)n1 | PIK3CA | ligand displacement, TR-FRET |  | 7.58 |
| COCC1CCCc2c1[nH]c(=O)c(C#N)c2-c1ccc(C)cc1 (centres unmarked) | PDE9A | enzyme activity, inhibitor, radiometric |  | 6.40 |
| COc1cc(O)c(CC=C(C)C)c2c1C(=O)CC(c1ccc(O)cc1)O2 (centres unmarked) | CYP1A1 | enzyme activity, inhibitor, fluorescence | 15 min, pH 7.4 | 5.80 |
| O=C1NC(=S)S/C1=C\c1cc([N+](=O)[O-])ccc1Cl | PIK3CA | enzyme activity, inhibitor, radiometric |  | 4.38 |
| Cc1ccc(C(C)C)cc1NC(=O)COC(=O)c1ccc(O)c(O)c1 | CELA1 | enzyme activity, inhibitor, absorbance |  | 4.61 |
| Cn1cc(C2=C(c3coc4ccccc34)C(=O)NC2=O)c2cc(Br)ccc21 | PIK3CA | enzyme activity, inhibitor |  | 6.06 |
| CC(=O)NC(C)(C)C#Cc1ccc2[nH]c3c(c2c1)-c1nc(N)ncc1CCC3 | PIKFYVE | target engagement in cells, BRET |  | < 5.00 |
| CC(C)(C)n1nc(-c2ccc3nc(OC4CC4)ccc3c2)c(C(N)=O)c1N | Dual specificity mitogen-activated protein kinase kinase 1 (MAP2K1, Homo sapiens, UniProt Q02750) | cell-free assay |  | 5.62 |
| CC(C)(C#Cc1ccc2[nH]c3c(c2c1)-c1nc(N)ncc1CCC3)CO | PIKFYVE | target engagement in cells, BRET |  | 5.67 |
| O=[N+]([O-])c1ccc(N2CCN(S(=O)(=O)c3ccc(F)cc3)CC2)cc1NCc1cccnc1 | ATP-sensitive inward rectifier potassium channel 1 (Homo sapiens, UniProt P48048) | ion flux, inhibitor |  | 5.72 |
| O=C(O)CCc1ccc(O)c(CN(CCN(CC(=O)O)Cc2cc(CCC(=O)NCCCCCC(=O)NCCCC[C@H](NC(=O)N[C@@H](CCC(=O)O)C(=O)O)C(=O)O)ccc2O)CC(=O)O)c1 | Glutamate carboxypeptidase 2 (FOLH1, Homo sapiens, UniProt Q04609) | ligand displacement, radioligand |  | 7.61 |
| CC(C)(O)CC#Cc1ccc2[nH]c3c(c2c1)-c1nc(N)ncc1CCC3 | PIKFYVE | target engagement in cells, BRET |  | 6.54 |
| NC(=O)c1ccc[n+]([C@@H]2O[C@H](COP(=O)([O-])OP(=O)(O)OC[C@H]3O[C@@H](n4cnc5c(N)ncnc54)[C@H](O)[C@@H]3O)[C@@H](O)[C@H]2O)c1 | Protein mono-ADP-ribosyltransferase PARP15 (PARP15, Homo sapiens, UniProt Q460N3) | enzyme activity, inhibitor |  | 3.20 |
| CCNC(=O)[C@H](CCCNC(=N)CCl)NC(=O)c1ccccc1 | PADI1 | enzyme activity, inhibitor |  | 5.55 |
| CC(C)(C)c1c(O)ccc(/C=C2\SC(=S)NC2=O)c1C(C)(C)C | PIK3CA | enzyme activity, inhibitor, radiometric |  | 4.52 |
| COc1ccc(C2=NN(C3CCCCCC3)C(=O)[C@@H]3CC=CC[C@H]23)cc1-c1ccc(C(N)=O)cc1 (relative stereo) | PDE9A | enzyme activity, inhibitor |  | < 5.00 |
| O=C1NC(=S)S/C1=C\c1csc2ccc(Cl)cc12 | PIK3CA | enzyme activity, inhibitor, radiometric |  | 4.52 |
| CNC(=O)c1cc2c(Oc3ccc(NC(=O)C4(C(=O)Nc5ccc(F)cc5)CC4)cc3)ccnc2cc1OC | Protein-tyrosine kinase 6 (PTK6, Homo sapiens, UniProt Q13882) | enzyme activity, inhibitor, radiometric |  | 7.60 |

| Compound | target | test | setting | pIC50 |
| --- | --- | --- | --- | --- |
| Cc1ccc(C(C)C)cc1NC(=O)COC(=O)c1cccc(O)c1 | CELA1 | enzyme activity, inhibitor, absorbance |  | 4.38 |
| CC(=O)C1=C(C)N(c2cccc(C(F)(F)F)c2)C(=O)N[C@@H]1c1ccc(C#N)nc1 | CELA1 | enzyme activity, inhibitor |  | < 4.52 |
| Cc1ccc(C(C)C)cc1NC(=O)COC(=O)/C=C/c1ccccc1 | CELA1 | enzyme activity, inhibitor, absorbance |  | 5.30 |
| C=C(C)CCOP(=O)(O)OP(=O)(O)OP(=O)(O)OC[C@H]1O[C@@H](n2cnc3c(N)ncnc32)[C@H](O)[C@@H]1O | GSK3B | enzyme activity, inhibitor, radiometric |  | 5.37 |
| C/C=C1\NC(=O)[C@H](C)NC(=O)[C@@H](NC(=O)[C@H](Cc2ccc(O)cc2)NC(=O)[C@@H](NC(=O)/C(C)=C/C)C(C)C)[C@@H](C)OC(=O)[C@H](CCCc2ccc(O)cc2)NC(=O)[C@@H](CCC(=O)OC)NC1=O | CELA1 | enzyme activity, inhibitor, absorbance |  | 5.65 |
| CC(C)C[C@H](CC(=O)NO)C(=O)N[C@@H](Cc1ccccc1)C(=O)NCCN1CCOCC1 | Collagenase 3 (Rattus norvegicus, UniProt P23097) | enzyme activity, inhibitor, absorbance |  | 7.82 |
| NCCCC[C@H](NC(=O)[C@@H]1CCCN1C(=O)[C@@H]1CSSC[C@H](NC(=O)CNC(=O)CNC(=O)CN)C(=O)N[C@@H](Cc2ccc(O)cc2)C(=O)N[C@@H](Cc2ccccc2)C(=O)N[C@@H](CCC(N)=O)C(=O)N[C@@H](CC(N)=O)C(=O)N1)C(=O)NCC(N)=O | AVPR1A | ligand displacement, radioligand | cell membranes | 5.77 |
| C[C@H](CS)C(=O)N1CCC[C@@H]1C(=O)O | Beta-lactamase L1 (Stenotrophomonas maltophilia, UniProt P52700) | enzyme activity, inhibitor |  | 4.17 |
| O=C(Nc1c[nH]nc1C(=O)NC1CCNCC1)c1cc(F)cc(F)c1 | Cyclin-dependent kinase 16 (CDK16, Homo sapiens, UniProt Q00536) | target engagement in cells, BRET |  | 5.72 |
| O=C1NC(=S)S/C1=C\c1c[nH]c2ccccc12 | PIK3CA | enzyme activity, inhibitor, radiometric |  | < 4.00 |
| CC1(C)CC(=O)c2cc(-c3nc(-c4ccc(Cl)cc4)cs3)c(=O)n(-c3ccccc3C(F)(F)F)c2C1 | Isocitrate dehydrogenase [NADP] cytoplasmic (IDH1, Homo sapiens, UniProt O75874, R132C) | enzyme activity, inhibitor |  | 6.70 |
| Cc1ccc(C(=O)Nc2ccc(Oc3cc4cnn(C)c4cc3-c3cn[nH]c3)c(F)c2)c(=O)n1-c1ccc(F)cc1 | Vascular endothelial growth factor receptor 2 (KDR, Homo sapiens, UniProt P35968) | enzyme activity, inhibitor, radiometric |  | 7.28 |
| C[C@@H]1O[C@@H](O[C@H]2[C@H](Oc3c(-c4ccc(O)cc4)oc4cc(O)cc(O)c4c3=O)O[C@H](CO[C@@H]3O[C@H](CO)[C@@H](O)[C@H](O)[C@H]3O)[C@@H](O)[C@@H]2O)[C@H](O)[C@H](O)[C@H]1O | Prostaglandin G/H synthase 2 (PTGS2, Ovis aries, UniProt P79208) | enzyme activity, inhibitor, absorbance |  | 4.36 |
| O=C(NCc1ccc(N2CCOCC2)cc1)c1cnc2c(SSc3cccc4cc(C(=O)NCc5ccc(N6CCOCC6)cc5)cnc34)cccc2c1 | STAM-binding protein (STAMBP, Homo sapiens, UniProt O95630) | enzyme activity, inhibitor, FRET |  | 6.05 |
| O=C1NC(=S)S/C1=C\c1ccc(C(=O)O)cc1 | PIK3CA | enzyme activity, inhibitor, radiometric |  | < 4.00 |
| Cc1ccc(C(C)C)cc1NC(=O)COC(=O)/C=C/c1ccc(O)cc1 | CELA1 | enzyme activity, inhibitor, absorbance |  | 4.63 |
| CN1CCN(c2ccc(Nc3ncc4cc(C#N)c(=O)n(C5CCCC5)c4n3)cc2)CC1 | Dual specificity tyrosine-phosphorylation-regulated kinase 2 (DYRK2, Homo sapiens, UniProt Q92630) | enzyme activity, inhibitor |  | 4.51 |
| CC(C)=CCc1c(O)cc(O)c2c1O[C@H](c1ccc(O)cc1)CC2=O | CYP1A1 | enzyme activity, inhibitor, fluorescence | 15 min, pH 7.4 | 6.42 |
| CC(C)(C#Cc1ccc2[nH]c3c(c2c1)-c1nc(N)ncc1CCC3)NS(C)(=O)=O | PIKFYVE | target engagement in cells, BRET |  | 5.80 |
| CCCCN1/C(=C/C=C/c2sc3ccc(Br)cc3[n+]2CCCC)Sc2ccc(Br)cc21 | Protein arginine N-methyltransferase 8 (PRMT8, Homo sapiens, UniProt Q9NR22) | enzyme activity, inhibitor, radiometric |  | 5.45 |
| Cc1ccc(C(C)C)cc1NC(=O)COC(=O)/C=C/c1ccc(Cl)cc1 | CELA1 | enzyme activity, inhibitor, absorbance |  | 4.45 |
| CCn1c(-c2nc3cc(C(=O)N4CCC[C@@H](N)C4)cc(OC)c3n2C)cc2cccnc21 | AVPR1A | calcium signal, antagonist, fluorescence |  | < 4.30 |
| CCOC(F)(F)c1nnc2cnc(-c3cnc(OCC(F)(F)F)c(F)c3)cn12 | Sodium channel protein type 2 subunit alpha (Scn2a, Rattus norvegicus, UniProt P04775) | ion current, inhibitor, patch clamp |  | 6.75 |
| O=C1NC(=S)S/C1=C\c1cc([N+](=O)[O-])ccc1O | PIK3CA | enzyme activity, inhibitor, radiometric |  | 4.64 |
| COc1ccc(S(=O)(=O)ON=C2C=C(C)C(=O)C(C)=C2)cc1 | Histone acetyltransferase KAT6B (Homo sapiens, UniProt Q8WYB5) | enzyme activity, inhibitor, radiometric |  | < 4.00 |
